Assay outcomes: PubChem BioAssay, several laboratories
HKDC1 inhibitor: inhibitors of human hexokinase HKDC1; Q2TB90; recombinant HKDC1, G6PDH/diaphorase resazurin coupled fluorescence; inhibition, % at 20 µM; 0.16% of 340,000 active; AID 493160;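 active = inhibition above about 35% when tested at 20 µM, limit read from the data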;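 also: plate controls were DMSO wells with enzyme for no effect and DMSO wells lacking enzyme for full effect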
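Test system: recombinant HKDC1 (HK5) hexokinase enzyme, produced in-house / Doses: 20 µM test compound, 1% DMSO / Timing: 90 min, room temperature / Detection: G6PDH/diaphorase-coupled fluorescence, 1 mM NADP, 100 µM resazurin, 525/613 nm / Control set: DMSO wells with and without enzyme mix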
TDP2 inh: TDP2 (human) inhibition, absorbance primary screen. 0.34% of 370,000 active. O95551. inhibition, % at 12.8 µM. recombinant TDP2, T5PNP hydrolysis, p-nitrophenol absorbance 415 nm. AID 720702;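 active = inhibition above the mean of all tested compounds plus 3 SD, set per campaign, cut at about 25% in these data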;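 also: 0% = DMSO with enzyme and 100% = buffer with substrate but no TDP2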
Target sequence (O95551 whole entry, looked up): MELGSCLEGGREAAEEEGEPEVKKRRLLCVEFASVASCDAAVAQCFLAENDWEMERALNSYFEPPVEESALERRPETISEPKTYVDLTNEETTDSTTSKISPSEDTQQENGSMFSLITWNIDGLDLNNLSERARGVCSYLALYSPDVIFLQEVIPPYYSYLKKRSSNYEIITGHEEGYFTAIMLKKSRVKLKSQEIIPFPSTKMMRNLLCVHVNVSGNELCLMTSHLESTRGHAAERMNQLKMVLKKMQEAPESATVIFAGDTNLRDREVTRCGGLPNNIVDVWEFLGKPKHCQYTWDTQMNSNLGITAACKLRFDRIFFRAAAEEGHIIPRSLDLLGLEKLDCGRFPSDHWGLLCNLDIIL
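Read-out basis: percent inhibition. System: recombinant human TDP2. Buffer or medium: Mg2+-containing Tris-HCl buffer, pH 7.5. Repeats: single replicate. Timing: reaction 2 h, 37 °C. Benchmarks: high control without enzyme, low control DMSO plus TDP2. Probe or stimulus: 5 mM T5PNP. Doses: 12.8 µM only. Measured by: epi absorbance of p-nitrophenol freed from T5PNP by hydrolysis.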
PAD4 FP inh: inhibitors of human PAD4; AID 485272; 0.41% of 330,000 active; recombinant PAD4, RCA probe fluorescence polarization; inhibition, % at 6.36 µM; Q9UM07;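 active = percent inhibition above a cutoff equal to the mean of all tested compounds plus 3 SD, cut at about 15% in these data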;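 also: 0% = PAD4 with RCA probe and DMSO and 100% = probe without PAD4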
GSTO1 inh: GSTO1 inhibition, counter-screen for RBBP9 inhibitors; P78417; recombinant GSTO1, activity-based probe fluorescence polarization; inhibition, % at 5.96 µM; 1.1% of 300,000 active; AID 1974;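 active = inhibition above the campaign mean inhibition plus 3 SD, cut at about 35% in these data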;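 also: 0% = GSTO1-1 with DMSO and 100% = wells lacking GSTO1-1 enzyme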
Target sequence (P78417 whole entry, looked up): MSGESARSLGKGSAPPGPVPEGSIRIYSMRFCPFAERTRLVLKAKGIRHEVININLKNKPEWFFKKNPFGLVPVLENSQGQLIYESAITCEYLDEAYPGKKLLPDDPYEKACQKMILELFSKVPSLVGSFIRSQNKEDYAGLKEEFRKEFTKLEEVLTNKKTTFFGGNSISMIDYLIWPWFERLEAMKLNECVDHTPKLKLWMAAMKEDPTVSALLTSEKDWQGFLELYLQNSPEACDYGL
Fh CTSL1 inh: counter-screen for PFM18AAP inhibitors: inhibitors of F. hepatica cathepsin L1 | recombinant F. hepatica cathepsin L1, Z-Leu-Arg-MCA fluorescence | 0.49% of 300,000 active | inhibition, % at 5.96 µM;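 active = inhibition above the mean of all tested compounds plus 3 SD, set per screening campaign, cut at about 17% in these data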;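 also: 0% = plate median of test compound wells and 100% = 1 µM Z-Phe-Ala-diazomethylketone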
UCH37 DUB inh: inhibitors of human deubiquitinating enzyme UCH37. Q9Y5K5. purified proteasome/UCH37, Ub-AMC cleavage fluorescence. inhibition, % (test concentration not listed). 0.33% of 330,000 active. AID 588478;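 active = mean inhibition over replicate wells above about 20%, limit read from the data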;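 also: 0% = compound-free wells with enzyme and 100% = wells lacking proteasome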
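Signal – fluorescence, ex 355 nm, em 460 nm · System – Proteasome-bound UCH37 · Input – 0.15 nM proteasome as dispensed · Timing – 30 min preincubation with enzyme, 25 min cleavage at room temperature · Read-out basis – percent inhibition of cleavage signal versus uninhibited and no-proteasome wells · Medium – Tris-HCl pH 7.4 with ATP-MgCl2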
TDP2 inh conf: human TDP2 inhibition, confirmation | shares compounds with TDP2 inh | recombinant human TDP2, absorbance read-out | inhibition, % at 12.8 µM | 22% of 1,100 active | AID 743263; in the data active = inhibition above about 25%;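 also: 0% = vehicle with enzyme and 100% = no enzyme buffer only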
An asterisk follows results filed as active. Shown are actives, neighbours in structure and some others; about 1.6% of the full set was active somewhere.

How did Cc1[nH]n(-c2ccccc2)c(=O)c1/C=N/N1C(=O)c2ccc3c4c(ccc(c24)C1=O)CC3 do in these assays?
HKDC1 inhibitor: 1; TDP2 inh: 28*; PAD4 FP inh: -12; GSTO1 inh: 10; Fh CTSL1 inh: 2; TDP2 inh conf: -9

What do the screens show for `Cc1ccc(NC(=O)CCSc2nnc(C)o2)cc1`?
HKDC1 inhibitor: -3; TDP2 inh: 28*; PAD4 FP inh: 0; GSTO1 inh: 0; Fh CTSL1 inh: -2; TDP2 inh conf: 6

Results for O=C(COC(=O)c1nc(Cl)ccc1Cl)c1ccccc1Cl ?
HKDC1 inhibitor: -5; TDP2 inh: 29*; PAD4 FP inh: 3; GSTO1 inh: -1; Fh CTSL1 inh: -3; UCH37 DUB inh: 3; TDP2 inh conf: 0

How did O=C(NCc1cccnc1)c1ccc2c(c1)N(Cc1ccccc1)CCS2 do in these assays?
HKDC1 inhibitor: 0; TDP2 inh: 25*; PAD4 FP inh: -2; GSTO1 inh: 4; Fh CTSL1 inh: 6; UCH37 DUB inh: inactive; TDP2 inh conf: -3

Results for CC(=NNC(=O)C(C)Oc1ccc([N+](=O)[O-])cc1)c1ccccn1 (centres undefined) ?
UCH37 DUB inh: 1

Results for Cc1ccc2cc(C=NNC(=O)CN3CCOCC3)c(Cl)nc2c1 ?
UCH37 DUB inh: 7

How did CCCc1nnc(NC(=O)CCC(=O)N2CCCCC2)s1 do in these assays?
HKDC1 inhibitor: -5; TDP2 inh: 26*; PAD4 FP inh: -1; GSTO1 inh: -1; Fh CTSL1 inh: 0; UCH37 DUB inh: 4; TDP2 inh conf: -6

How did COc1ccc(-n2c(NC(=O)c3ccco3)c(C#N)c3nc4ccccc4nc32)cc1 do in these assays?
HKDC1 inhibitor: 13; TDP2 inh: 60*; PAD4 FP inh: 10; GSTO1 inh: 19; Fh CTSL1 inh: 1; UCH37 DUB inh: -109; TDP2 inh conf: 67*

What do the screens show for `Cc1nc2ccccc2c(=O)n1Cc1ccco1`?
HKDC1 inhibitor: -3; TDP2 inh: 10; PAD4 FP inh: -3; GSTO1 inh: -6; Fh CTSL1 inh: 0; UCH37 DUB inh: 2

Results for NC(=O)C1CCN(C2=C(NS(=O)(=O)c3ccccc3)C(=O)c3ccccc3C2=O)CC1 ?
HKDC1 inhibitor: 15; TDP2 inh: 9; PAD4 FP inh: -5; GSTO1 inh: 12; Fh CTSL1 inh: 0; UCH37 DUB inh: 16

How did O=C(O)Cc1ccc(O)c(O)c1 do in these assays?
HKDC1 inhibitor: -7; TDP2 inh: -7; PAD4 FP inh: -4; GSTO1 inh: 7; Fh CTSL1 inh: -2; UCH37 DUB inh: 0

How did COc1ccc(S(=O)(=O)N(CC(=O)NN=Cc2cccs2)c2cc(C)cc(C)c2)cc1OC do in these assays?
UCH37 DUB inh: 5

What do the screens show for `COC(=O)COc1ccc(C=NNC(=O)c2ccc(N(Cc3ccccc3)S(C)(=O)=O)cc2)cc1`?
UCH37 DUB inh: 5

Results for O=C(c1ccco1)[C@@H]1[C@@H]2C(=O)N(c3ccc(F)cc3)C(=O)[C@@H]2C2c3ccccc3C=CN21 (some centres undefined) ?
TDP2 inh: 29*; PAD4 FP inh: -13; GSTO1 inh: 31; Fh CTSL1 inh: 14; TDP2 inh conf: 17

What do the screens show for `N#CC1(C#N)C(c2ccccc2)OC23CCCCC2C1(C#N)C(=N)O3` (centres undefined)?
HKDC1 inhibitor: -6; TDP2 inh: 8; PAD4 FP inh: 12; GSTO1 inh: 29; Fh CTSL1 inh: -1; UCH37 DUB inh: -119

How did CCC(C)N1CC(C(=O)NC2CCCCC2)CC1=O (centres undefined) do in these assays?
HKDC1 inhibitor: -9; TDP2 inh: 25*; PAD4 FP inh: 0; GSTO1 inh: 4; Fh CTSL1 inh: -3; UCH37 DUB inh: -3; TDP2 inh conf: -5

What do the screens show for `CCOC(=O)C1CCCN(C(=O)c2cc3c(=O)n(C)c4ccccc4c3n2C)C1` (centres undefined)?
HKDC1 inhibitor: 2; TDP2 inh: 41*; PAD4 FP inh: -4; GSTO1 inh: 7; Fh CTSL1 inh: 1; UCH37 DUB inh: 6; TDP2 inh conf: 12

What do the screens show for `CCn1cc(C(=O)Nc2ncccc2O)c(=O)c2cc(F)c(N3CCN(C(=O)c4ccco4)CC3)cc21`?
HKDC1 inhibitor: 5; TDP2 inh: 28*; PAD4 FP inh: 0; GSTO1 inh: -27; Fh CTSL1 inh: 7; UCH37 DUB inh: -21; TDP2 inh conf: -2

What do the screens show for `Cc1cc(C=NNC(=O)c2cccs2)c(C)n1-c1ccccc1`?
UCH37 DUB inh: 2

What do the screens show for `O=C(N/N=C/c1cc(Cl)ccc1O)c1cccnc1`?
HKDC1 inhibitor: -34; TDP2 inh: 60*; PAD4 FP inh: -1; GSTO1 inh: -1; Fh CTSL1 inh: 2; TDP2 inh conf: -13

Results for CCN(CC)CCNC(=O)c1c(O)c2cc(OC)c(OC)cc2[nH]c1=O ?
HKDC1 inhibitor: -5; TDP2 inh: 25*; PAD4 FP inh: -2; GSTO1 inh: 13; Fh CTSL1 inh: -2; UCH37 DUB inh: -57; TDP2 inh conf: 5

Results for COc1ccc(C)cc1NC(=O)CCNC(=O)c1ccco1 ?
HKDC1 inhibitor: -5; TDP2 inh: 26*; PAD4 FP inh: 6; GSTO1 inh: 7; Fh CTSL1 inh: 1; UCH37 DUB inh: 1; TDP2 inh conf: 8

Results for Cc1c(C(=O)O)sc2nc(/C=C/c3cccc(F)c3)[nH]c(=O)c12 ?
HKDC1 inhibitor: 0; TDP2 inh: 10; PAD4 FP inh: 5; GSTO1 inh: -10; Fh CTSL1 inh: 5; UCH37 DUB inh: -13

Results for Nc1cccc2nsnc12 ?
HKDC1 inhibitor: 21; TDP2 inh: 60*; PAD4 FP inh: -11; GSTO1 inh: 24; Fh CTSL1 inh: -2; UCH37 DUB inh: 5; TDP2 inh conf: 5

Results for N#CC1=C(N)OC2=C(C(=O)CCC2)[C@]12C(=O)N(CC(N)=O)c1ccccc12 ?
HKDC1 inhibitor: -1; TDP2 inh: 3; PAD4 FP inh: 0; GSTO1 inh: 1; Fh CTSL1 inh: -3; UCH37 DUB inh: 4

What do the screens show for `O=C(ON=C(c1ccccc1)c1ccccn1)c1ccc(Cl)c(Cl)c1`?
UCH37 DUB inh: 2

How did O=C1C(=O)N(c2nccs2)C(c2ccccc2F)/C1=C(\O)c1ccc2c(c1)OCCO2 (centres undefined) do in these assays?
HKDC1 inhibitor: 2; TDP2 inh: 26*; PAD4 FP inh: -3; GSTO1 inh: -12; Fh CTSL1 inh: 2; UCH37 DUB inh: 9; TDP2 inh conf: -1

Results for CCC1CCCCN1C(=S)NN=C(C)c1ccccn1 (centres undefined) ?
TDP2 inh: -3
